Results from ChEMBL document CHEMBL5247578, “Effective synthesis of benzimidazoles-imidazo[1,2-a]pyrazine conjugates: A comparative study of mono-and bis-benzimidazoles for antitumor activity” (Eur J Med Chem, 2019).

How the values were obtained:
[1] = test system: SK-MEL-28; assay: Growth inhibition against human SK-MEL-28 cells assessed as total growth inhibitory concentration incubated for 48 hrs by sulforhodamine B assay; type: functional
[2] = test system: MCF7; assay: Growth inhibition against human MCF7 cells incubated for 48 hrs by sulforhodamine B assay; type: functional
[3] = test system: Calf thymus DNA; assay: Binding affinity to calf thymus DNA assessed as change in entropy at temperature of 298 K by Van't Hoff plot analysis; type: nucleic-acid assay; conditions: Bos taurus
[4] = test system: HOP-62; assay: Growth inhibition against human HOP-62 cells assessed as total growth inhibitory concentration incubated for 48 hrs by sulforhodamine B assay; type: functional
[5] = test system: K562; assay: Antiproliferative activity against human K562 cells assessed as cell growth at 0.00001 M incubated for 48 hrs by SRB assay relative to control; type: functional; conditions: read-out: Activity
[6] = test system: SN12C; assay: Growth inhibition against human SN12C cells assessed as total growth inhibitory concentration incubated for 48 hrs by sulforhodamine B assay; type: functional
[7] = test system: SK-MEL-5; assay: Growth inhibition against human SK-MEL-5 cells incubated for 48 hrs by sulforhodamine B assay; type: functional
[8] = test system: SK-MEL-5; assay: Antiproliferative activity against human SK-MEL-5 cells assessed as cell growth inhibition by measuring lethal concentration incubated for 48 hrs by sulforhodamine B assay; type: functional; conditions: read-out: LC50 (the source's name)
[9] = test system: K562; assay: Antiproliferative activity against human K562 cells assessed as cell growth at 0.0000001 M incubated for 48 hrs by SRB assay relative to control; type: functional; conditions: dose 100 nM, read-out: Activity
[10] = test system: U-251; assay: Antiproliferative activity against human U-251 cells assessed as cell growth at 0.0001 M incubated for 48 hrs by SRB assay relative to control; type: functional; conditions: read-out: Activity
[11] = test system: EKVX; assay: Antiproliferative activity against human EKVX cells assessed as cell growth at 0.0001 M incubated for 48 hrs by SRB assay relative to control; type: functional; conditions: read-out: Activity
In short: (§1)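 NCI-60 five-dose screen (10^-4 to 10^-8 M). Cells grown in RPMI 1640 with 5% FBS and 2 mM L-glutamine, plated at 5,000-40,000 cells/well and preincubated 24 h. Drug given from DMSO stock, then 48 h at 37 °C, 5% CO2. For adherent lines, cells fixed with cold TCA, SRB-stained and read at 515 nm. Percent growth taken against time-zero and untreated control.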

[12] = test system: UACC-62; assay: Antiproliferative activity against human UACC-62 cells assessed as cell growth at 0.00001 M incubated for 48 hrs by SRB assay relative to control; type: functional; conditions: read-out: Activity
[13] = test system: HT-29; assay: Antiproliferative activity against human HT-29 cells assessed as cell growth at 0.000001 M incubated for 48 hrs by SRB assay relative to control; type: functional; conditions: read-out: Activity; in short: as §1
[14] = test system: U-251; assay: Growth inhibition against human U-251 cells assessed as total growth inhibitory concentration incubated for 48 hrs by sulforhodamine B assay; type: functional
[15] = test system: NCI/ADR-RES; assay: Antiproliferative activity against human NCI/ADR-RES cells assessed as cell growth at 0.0001 M incubated for 48 hrs by SRB assay relative to control; type: functional; conditions: read-out: Activity
[16] = test system: SF-539; assay: Antiproliferative activity against human SF-539 cells assessed as cell growth inhibition by measuring lethal concentration incubated for 48 hrs by sulforhodamine B assay; type: functional; conditions: read-out: LC50 (the source's name)
[17] = test system: MOLT-4; assay: Antiproliferative activity against human MOLT-4 cells assessed as cell growth at 0.00001 M incubated for 48 hrs by SRB assay relative to control; type: functional; conditions: read-out: Activity
[18] = test system: COLO 205; assay: Antiproliferative activity against human COLO 205 cells assessed as cell growth inhibition by measuring lethal concentration incubated for 48 hrs by sulforhodamine B assay; type: functional; conditions: read-out: LC50 (the source's name)
[19] = test system: M14; assay: Growth inhibition against human M14 cells assessed as total growth inhibitory concentration incubated for 48 hrs by sulforhodamine B assay; type: functional
[20] = test system: Calf thymus DNA; assay: Binding affinity to calf thymus DNA assessed as fluorescence quenching intensity at 5 uM at temperature of 308 K by fluorescence spectroscopic method relative to control; type: nucleic-acid assay; conditions: Bos taurus
[21] = test system: OVCAR-5; assay: Growth inhibition against human OVCAR-5 cells assessed as total growth inhibitory concentration incubated for 48 hrs by sulforhodamine B assay; type: functional
[22] = test system: LOX IMVI; assay: Antiproliferative activity against human LOX IMVI cells assessed as cell growth inhibition by measuring lethal concentration incubated for 48 hrs by sulforhodamine B assay; type: functional; conditions: read-out: LC50 (the source's name)
[23] = test system: K562; assay: Growth inhibition against human K562 cells assessed as total growth inhibitory concentration incubated for 48 hrs by sulforhodamine B assay; type: functional
[24] = test system: LOX IMVI; assay: Antiproliferative activity against human LOX IMVI cells assessed as cell growth at 0.0001 M incubated for 48 hrs by SRB assay relative to control; type: functional; conditions: read-out: Activity
[25] = test system: Calf thymus DNA; assay: Binding affinity to calf thymus DNA assessed as gibbs free energy change at temperature of 318 K by Van't Hoff plot analysis; type: nucleic-acid assay; conditions: Bos taurus
[26] = test system: SNB-19; assay: Growth inhibition against human SNB-19 cells assessed as total growth inhibitory concentration incubated for 48 hrs by sulforhodamine B assay; type: functional
[27] = test system: NCI-H226; assay: Antiproliferative activity against human NCI-H226 cells assessed as cell growth at 0.00001 M incubated for 48 hrs by SRB assay relative to control; type: functional; conditions: read-out: Activity
[28] = test system: K562; assay: Antiproliferative activity against human K562 cells assessed as cell growth at 0.00000001 M incubated for 48 hrs by SRB assay relative to control; type: functional; conditions: dose 10 nM, read-out: Activity
[29] = test system: SW-620; assay: Growth inhibition against human SW620 cells assessed as total growth inhibitory concentration incubated for 48 hrs by sulforhodamine B assay; type: functional
[30] = test system: MDA-MB-231; assay: Antiproliferative activity against human MDA-MB-231 cells assessed as cell growth inhibition by measuring lethal concentration incubated for 48 hrs by sulforhodamine B assay; type: functional; conditions: read-out: LC50 (the source's name)
[31] = test system: BT-549; assay: Antiproliferative activity against human BT-549 cells assessed as cell growth at 0.00000001 M incubated for 48 hrs by SRB assay relative to control; type: functional; conditions: dose 10 nM, read-out: Activity
In short: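 NCI-60 five-dose screen over 10^-4–10^-8 M (10-fold dilutions). Cells grown in RPMI 1640 with 5% FBS and 2 mM L-glutamine, seeded at 5,000–40,000 cells/well and preincubated 24 h. Drug from DMSO stock, 48 h at 37 °C, 5% CO2. Adherent cells TCA-fixed and stained with 0.4% SRB; A515 read. Percent growth = (Ti−Tz)/(C−Tz)×100, or (Ti−Tz)/Tz×100 when Ti<Tz.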

[32] = test system: K562; assay: Antiproliferative activity against human K562 cells assessed as cell growth at 0.0001 M incubated for 48 hrs by SRB assay relative to control; type: functional; conditions: read-out: Activity
[33] = test system: HCT-15; assay: Growth inhibition against human HCT-15 cells assessed as total growth inhibitory concentration incubated for 48 hrs by sulforhodamine B assay; type: functional
[34] = test system: 786-0; assay: Growth inhibition against human 786-0 cells incubated for 48 hrs by sulforhodamine B assay; type: functional
[35] = test system: T47D; assay: Antiproliferative activity against human T47D cells assessed as cell growth at 0.0001 M incubated for 48 hrs by SRB assay relative to control; type: functional; conditions: read-out: Activity
[36] = test system: RXF 393; assay: Growth inhibition against human RXF 393 cells assessed as total growth inhibitory concentration incubated for 48 hrs by sulforhodamine B assay; type: functional
[37] = test system: NCI/ADR-RES; assay: Growth inhibition against human NCI/ADR-RES cells assessed as total growth inhibitory concentration incubated for 48 hrs by sulforhodamine B assay; type: functional

COc1ccc(-c2cn3ccnc3c(-c3ccc4ncn(C5CCCCC5)c4c3)n2)cc1
TGI [1]: > 100 µM | GI50 [2]: 0.64 µM | deltaS [3]: -206 cal/mol/K | TGI [4]: > 100 µM | growth at 10 µM [5]: 8% | TGI [6]: > 100 µM | GI50 [7]: 0.698 µM | CC50 [8]: > 100 µM | growth at 0.1 µM [9]: 92% | growth at 100 µM [10]: 6% | growth at 100 µM [11]: 26% | growth at 10 µM [12]: 7% | growth at 1 µM [13]: 20% | TGI [14]: > 100 µM | growth at 100 µM [15]: 3% | CC50 [16]: > 100 µM | growth at 10 µM [17]: 13% | CC50 [18]: > 100 µM | TGI [19]: > 100 µM | Activity [20]: 65% | TGI [21]: > 100 µM | CC50 [22]: > 100 µM | TGI [23]: > 100 µM | growth at 100 µM [24]: 19% | deltaG [25]: -3.79 kcal/mol | TGI [26]: > 100 µM | growth at 10 µM [27]: 25% | growth at 0.01 µM [28]: 105% | TGI [29]: > 100 µM | CC50 [30]: > 100 µM | growth at 0.01 µM [31]: 8% | growth at 100 µM [32]: 11% | TGI [33]: > 100 µM | GI50 [34]: 0.527 µM | growth at 100 µM [35]: -21%

c1ccc(Cn2cnc3ccc(-c4nc(-c5ccc6c(c5)ncn6C5CCCCC5)cn5ccnc45)cc32)cc1
GI50 [2]: 2.72 µM | GI50 [7]: 1.5 µM | growth at 100 µM [11]: 14% | TGI [36]: 2.75 µM | growth at 10 µM [12]: -37% | growth at 1 µM [13]: 88% | TGI [37]: 5.43 µM | TGI [26]: > 100 µM | growth at 0.01 µM [31]: 85% | GI50 [34]: 0.799 µM | growth at 100 µM [35]: 9%
